The results in this text go back to ChEMBL document CHEMBL1811910, “Semisynthetic analogues of the marine cembranoid sarcophine as prostate and breast cancer migration inhibitors” (Bioorg Med Chem, 2011).

Active and inactive are the calls of the source. The rule behind the calls is not given here.

Experiment [1] concerns MDA-MB-231. Briefly: Antiproliferative activity against human MDA-MB-231 cells at 5 to 50 uM after 24 hrs by MTT assay. It counts as functional, cell-based. The method in brief: (§1)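 After 3-4 passages in RPMI 1640 with 10% FBS, cells were seeded at 8 × 10^3 per well and left to attach for 24 h. Medium was then replaced with serum-free RPMI containing compound at 50, 20, 10 or 5 µM. Viability was read by MTT conversion to formazan, and cell number was taken from a standard curve of plated cells, with cells kept in exponential growth.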

For experiment [2], the system named is MDA-MB-231. The experiment can be described thus: Antimigratory activity against human MDA-MB-231 cells at 50 uM after 24 hrs by wound healing assay. It counts as functional, cell-based. The method in brief:
(§2)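 Cells grown to >90% confluent monolayer in RPMI 1640 with 10% FBS, glutamine, penicillin/streptomycin at 37 °C, 5% CO2, then scratched with a sterile 200 µL pipette tip. Compounds added in DMSO, in triplicate; PMH 200 µM positive control, DMSO vehicle control. After 24 h serum-starved incubation, cells were fixed and Diff Quick stained. Migrated cells counted in ≥3 random 400× fields, reported as mean ± SEM.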

The subject of experiment [3] is PC-3. The experiment can be described thus: Antiproliferative activity against human PC3 cells at 5 to 50 uM after 24 hrs by MTT assay. The experiment is classed as functional, cell-based. The method in brief:
as §1

The test system of experiment [4] is PC-3. Briefly: Antimigratory activity against human PC3 cells at 200 uM after 24 hrs by wound healing assay. The experiment is classed as functional, cell-based. The method in brief:
as §2

Experiment [5] relates to MDA-MB-231. The experiment can be described thus: Antimigratory activity against human MDA-MB-231 cells at 200 uM after 24 hrs by wound healing assay. The experiment is classed as functional, cell-based. The method in brief:
as §2

For experiment [6], the system named is PC-3. The experiment can be described thus: Antimigratory activity against human PC3 cells after 24 hrs by wound healing assay. The experiment is classed as functional, cell-based. The following applies: PC-3, 24 h. The method in brief: as §2
For experiment [7], the system named is PC-3. The experiment can be described thus: Antimigratory activity against human PC3 cells at 50 uM after 24 hrs by wound healing assay. The experiment is classed as functional, cell-based. The essentials:
as §2

Experiment [8] deals with MDA-MB-231. The experiment can be described thus: Antiproliferative activity against human MDA-MB-231 cells after 24 hrs by MTT assay. The experiment is classed as functional, cell-based. The following applies: MDA-MB-231, 24 h. The method in brief:
as §1

For experiment [9], the system named is MDA-MB-231. Briefly: Antimigratory activity against human MDA-MB-231 cells after 24 hrs by wound healing assay. The experiment is classed as functional, cell-based. The following applies: MDA-MB-231, 24 h. The method in brief: as §2
For experiment [10], the system named is MDA-MB-231 (Homo sapiens). The experiment can be described thus: Antimigratory activity against human MDA-MB-231 cells at 5 to 30 uM after 24 hrs by wound healing assay.
The subject of experiment [11] is MDA-MB-231. The experiment can be described thus: Antimigratory activity against human MDA-MB-231 cells at 5 to 30 uM after 24 hrs by wound healing assay. It counts as functional, cell-based. The essentials:
as §2

Turning to `C=C1CC/C=C(\C)CCC2=C(C)C(=O)O[C@H]2/C=C(\C)CC[C@@H]1OC(=O)NCCCCC`, the outcome in the experiment with MDA-MB-231 [1] and in the experiment with PC-3 [3] was inactive. Also, the result in the experiment with MDA-MB-231 [2] was Active.
On to `O=C1NC(=O)/C(=C/c2ccc(O)cc2)N1`, for which the result with PC-3 [4] and with MDA-MB-231 [5] was Active.
Regarding `CO[C@H]1CC/C(C)=C/[C@@H]2OC(=O)C(C)=C2CC/C(C)=C/CC[C@]1(C)O`, the result with MDA-MB-231 [1] and in the experiment with PC-3 [3] was inactive.
On to `C=C1CC/C=C(\C)CCC2=C(C)C(=O)O[C@H]2/C=C(\C)CC[C@@H]1OC(=O)Nc1ccccc1`, for which it took 16.3 µM to reach half-maximal inhibition in the experiment with PC-3 [6] (IC50). In addition, the outcome with MDA-MB-231 [1] and in the experiment with PC-3 [3] was inactive. For the same compound, the outcome in the experiment with MDA-MB-231 [2] and with PC-3 [7] was Active.
With `C=C1CC/C=C(\C)CCC2=C(C)C(=O)O[C@H]2/C=C(\C)CC[C@@H]1OC(=O)NCCCC`, the IC50 in the experiment with MDA-MB-231 [8] came out at 7 µM; in the experiment on MDA-MB-231 [9], 4.83 µM. Further, the result (in experiment [10]; with MDA-MB-231 [11]; with PC-3 [7]) was Active. In addition, in the experiment on PC-3 [3], the outcome was inactive.
Consider `C=C1CC/C=C(\C)CCC2=C(C)C(=O)O[C@H]2/C=C(\C)CCC1=O`, for which the outcome in the experiment on MDA-MB-231 [1] and with PC-3 [3] was inactive.
Consider `CCCO[C@H]1CC/C(C)=C/[C@@H]2OC(=O)C(C)=C2CC/C(C)=C/CC[C@]1(C)O`, for which the result in the experiment on MDA-MB-231 [1] and in the experiment with PC-3 [3] was inactive. Moreover, the result in the experiment on MDA-MB-231 [2] and in the experiment with PC-3 [7] was Active.
Take `CC1=C2CC/C(C)=C/CC[C@]3(C)O[C@H]3CC/C(C)=C/[C@@H]2OC1=O`: the outcome in the experiment with MDA-MB-231 [1] and with PC-3 [3] was inactive.
Turning to `C=C1CC/C=C(\C)CCC2=C(C)C(=O)O[C@H]2/C=C(\C)CC[C@@H]1OC(=O)NCCCCl`, the outcome with MDA-MB-231 [1] and in the experiment on PC-3 [3] was inactive.
In the case of `CC1=C2CC/C(C)=C/CC[C@]3(C)O[C@H]3CC/C(C)=C/[C@@H]2OC1`, the result in the experiment on MDA-MB-231 [1] and in the experiment with PC-3 [3] was inactive. Moreover, the result in the experiment on MDA-MB-231 [2] was Active.
As for `C=C1CC/C=C(\C)CCC2=C(C)C(=O)O[C@H]2/C=C(\C)CC[C@@H]1OC(=O)NC1CCCCC1`, the IC50 in the experiment with MDA-MB-231 [8] turned out to be 45 µM; in the experiment with PC-3 [6], 15.5 µM; with MDA-MB-231 [9] it was 17.2 µM. The outcome (in [10]; with MDA-MB-231 [11]; in the experiment with PC-3 [7]) was Active. In the experiment on PC-3 [3], the result was inactive.
In the case of `CC1=C2CC/C(C)=C/CC[C@](C)(O)[C@@H](O)CC/C(C)=C/[C@@H]2OC1=O`, the outcome with MDA-MB-231 [1] and in the experiment with PC-3 [3] was inactive. Besides, the result in the experiment with MDA-MB-231 [2] was Active.
Regarding `C=C1CC/C=C(\C)CCC2=C(C)C(=O)O[C@H]2/C=C(\C)CC[C@@H]1O`, the result in the experiment with MDA-MB-231 [1] and with PC-3 [3] was inactive. The outcome in the experiment on MDA-MB-231 [2] was Active.
For `CC1=C2CC/C(C)=C/CC[C@]3(C)O[C@H]3CC/C(C)=C\[C@H]2OC1`, the outcome in the experiment with MDA-MB-231 [1] and with PC-3 [3] was inactive. Also, the result in the experiment with PC-3 [7] was Active.
In the case of `CCCCO[C@H]1CC/C(C)=C/[C@@H]2OC(=O)C(C)=C2CC/C(C)=C/CC[C@]1(C)O`, the values for the IC50 with MDA-MB-231 [8] and in the experiment with MDA-MB-231 [9] were 20 µM and 30 µM, respectively. The outcome (in experiment [10]; in the experiment on MDA-MB-231 [11]; in the experiment with PC-3 [3]) was inactive.
Turning to `C=CCNC(=O)N(CC=C)C(=O)N(CC=C)C(=O)O[C@H]1CC/C(C)=C/[C@@H]2OC(=O)C(C)=C2CC/C(C)=C/CCC1=C`, it took 24.3 µM to reach half-maximal inhibition in the experiment with PC-3 [6] (IC50). Further, the outcome with MDA-MB-231 [1] and with PC-3 [3] was inactive. Also, the result with MDA-MB-231 [2] and in the experiment on PC-3 [7] was Active.
